ChEMBL document CHEMBL3112439, “Inhibition of long chain fatty acyl-CoA synthetase (ACSL) and ischemia reperfusion injury” (Bioorg Med Chem Lett, 2014)
pEC50: −log10 of the molar value. Calls of active or inactive are those of the source. The calls are words filed in the database; no cut-off is given here.

Tests used:
Mus musculus [1] = species: Mus musculus; assay: Effect on mean extractable lipid mass in mouse bEND.3 cells at 15 uM relative to control; format: functional, cell-based
Method in brief: (§1)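 In situ assay in intact bEND3 brain endothelial cells given [14C]-palmitic acid; test agents at 15 μM (triacsin C reference at 1.5 μM). Radioactivity measured in the extractable lipid fraction, the aqueous layer and the media, with total recovery summed (lipid + aqueous + media); lipid mass extracted also determined. Treated groups compared with control by one-way ANOVA and Dunnett's t test; n = 3 to 9 independent experiments.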

[2] = Inhibition of ACSL in mouse solubilized bEND.3 cells using [14C]-palmitic acid as substrate after 2 mins by liquid scintillation spectrometric analysis; conditions: BEND3, 2 min
Method in brief: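 ACSL activity in solubilized bEND3 brain endothelial cells; reaction velocity measured across a range of inhibitor concentrations. EC50 obtained by fitting velocity vs. inhibitor concentration to a constrained three-parameter log(inhibitor) vs. response function.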

Mus musculus [3] = species: Mus musculus; assay: Inhibition of ACSL in mouse solubilized bEND.3 cells using [14C]-palmitic acid as substrate assessed as increase in unincorporated radioactivity in media at 15 uM after 2 hrs by liquid scintillation spectrometric analysis; method in brief: as §1
Mus musculus [4] = species: Mus musculus; assay: Inhibition of ACSL in mouse solubilized bEND.3 cells using [14C]-palmitic acid as substrate assessed as effect on total recovery of radioactive substrate at 15 uM after 2 hrs by liquid scintillation spectrometric analysis; method in brief: as §1
Mus musculus [5] = species: Mus musculus; assay: Inhibition of ACSL in mouse […] bEND.3 cells assessed as inhibition of [14C]-palmitate incorporation into extractable lipids at 15 uM after 2 hrs by liquid scintillation spectrometric analysis; method in brief: as §1
Mus musculus [6] = species: Mus musculus; assay: Inhibition of ACSL in mouse solubilized bEND.3 cells using [14C]-palmitic acid as substrate assessed as decrease in radioactivity in aqueous layer at 15 uM after 2 hrs by liquid scintillation spectrometric analysis
Leukocyte [7] = assay: Inhibition of Sprague-Dawley rat leukocytes recruitment assessed as inhibition of cell rolling in unbranched post-capillary venules of mesentery at 50 uM measured at 120 mins; format: functional, tissue-based
Method in brief: (§2)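 Leukocyte recruitment induced by L-NAME, used as an ischemia model, in post-capillary venules of the mesentery. Rolling, adhesion and extravasation scored at 120 minutes with or without compound at 5 or 50 μM; vehicle-alone group included. Mean ± SEM of 3 to 7 independent experiments.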

Leukocyte [8] = assay: Inhibition of Sprague-Dawley rat leukocytes recruitment assessed as inhibition of cell extravasation in unbranched post-capillary venules of mesentery at 50 uM measured at 120 mins; format: functional, tissue-based; method in brief: as §2
Leukocyte [9] = assay: Inhibition of Sprague-Dawley rat leukocytes recruitment assessed as inhibition of cell adhesion in unbranched post-capillary venules of mesentery at 50 uM measured at 120 mins; format: functional, tissue-based; method in brief: as §2
Mus musculus [10] = species: Mus musculus; assay: Inhibition of ACSL in mouse solubilized bEND.3 cells using [14C]-palmitic acid as substrate assessed as increase in unincorporated radioactivity in media at 1.5 uM after 2 hrs by liquid scintillation spectrometric analysis
Method in brief: (§3)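 Intact bEND3 brain endothelial cells were labelled with [14C]-palmitic acid with inhibitor at a single concentration, against untreated control cultures. Radioactivity was measured in the extractable lipid fraction, the aqueous fraction and the medium, and total recovery was summed (lipid + aqueous + media). Lipid mass was expressed as % of control. Groups were compared with control by one-way ANOVA and Dunnett's test; n = 3 to 9 independent experiments.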

Leukocyte [11] = assay: Inhibition of Sprague-Dawley rat leukocytes recruitment assessed as inhibition of cell extravasation in unbranched post-capillary venules of mesentery at 5 uM measured at 120 mins; format: functional, tissue-based
Method in brief: (§4)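 Recruitment was induced by L-NAME. Rolling, adhesion and extravasation were counted in post-capillary venules of the mesentery at 120 min. Compound was present at 5 or 50 μM, and vehicle-alone controls were run. Results are mean ± SEM of 3 to 7 independent experiments.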

Mus musculus [12] = species: Mus musculus; assay: Inhibition of ACSL in mouse solubilized bEND.3 cells using [14C]-palmitic acid as substrate assessed as effect on total recovery of radioactive substrate at 1.5 uM after 2 hrs by liquid scintillation spectrometric analysis; method in brief: as §3
Leukocyte [13] = assay: Inhibition of Sprague-Dawley rat leukocytes recruitment assessed as inhibition of cell adhesion in unbranched post-capillary venules of mesentery at 5 uM measured at 120 mins; format: functional, tissue-based; method in brief: as §4
Mus musculus [14] = species: Mus musculus; assay: Effect on mean extractable lipid mass in mouse bEND.3 cells at 1.5 uM relative to control; format: functional, cell-based; method in brief: as §3
Leukocyte [15] = assay: Inhibition of Sprague-Dawley rat leukocytes recruitment assessed as inhibition of cell rolling in unbranched post-capillary venules of mesentery at 5 uM measured at 120 mins; format: functional, tissue-based; method in brief: as §4
Mus musculus [16] = species: Mus musculus; assay: Inhibition of ACSL in mouse […] bEND.3 cells assessed as inhibition of [14C]-palmitate incorporation into extractable lipids at 1.5 uM after 2 hrs by liquid scintillation spectrometric analysis; method in brief: as §3
Mus musculus [17] = species: Mus musculus; assay: Inhibition of ACSL in mouse solubilized bEND.3 cells using [14C]-palmitic acid as substrate assessed as decrease in radioactivity in aqueous layer at 1.5 uM after 2 hrs by liquid scintillation spectrometric analysis

| SMILES | pEC50 [2] | inhibition (Mus musculus [3]) | inhibition (Mus musculus [4]) | inhibition (Mus musculus [5]) | inhibition (Mus musculus [6]) | Activity (Mus musculus [1]) | other results |
| --- | --- | --- | --- | --- | --- | --- | --- |
| C=CCCCCCCCCCNc1ccc(C(=O)O)cc1 | 5.31 | Active | Active | Active | Active | inactive | – |
| C=CCCCCCCCCCNc1ccc(C(=O)O)c(O)c1 | 5.16 | Active | Active | Active | Active | inactive | – |
| C=CCCCCCCCCCN(O)/N=N/c1ccc(C(=O)O)cc1 | 4.14 | – | – | – | – | – | – |
| CCC/C=C/C/C=C/C=N/N1CCCS1(=O)=O | 3.77 | inactive | – | – | inactive | Active | – |
| CCC/C=C/C/C=C/C=C/Cn1oc(=O)[nH]c1=O | 4.27 | – | – | – | – | – | – |
| CCC/C=C/C/C=C/C=C/C=N/NN=O [TRIACSIN C] | 6.45 | – | – | – | – | – | inhibition (Mus musculus [10]): Active; inhibition (Leukocyte [11]): Active; inhibition (Mus musculus [12]): Active; inhibition (Leukocyte [13]): Active; Activity (Mus musculus [14]): inactive; inhibition (Leukocyte [15]): Active; inhibition (Mus musculus [16]): Active; inhibition (Mus musculus [17]): Active |

More lines, main results first:

| pEC50 [2] | inhibition (Mus musculus [3]) | inhibition (Mus musculus [4]) | inhibition (Mus musculus [5]) | inhibition (Mus musculus [6]) | SMILES | Activity (Mus musculus [1]) | other results |
| --- | --- | --- | --- | --- | --- | --- | --- |
| 4.83 | – | – | – | – | CCC/C=C/C/C=C/C=C/CNO | – | – |
| 3.79 | – | – | – | – | CCC/C=C/C/C=C/C=C/CNN1CCCS1(=O)=O | – | – |
| 5.04 | – | – | – | – | C=CCCCCCCCCCn1oc(=O)[nH]c1=O | – | – |
| 4.15 | Active | Active | Active | Active | C=CCCCCCCCCCNO | inactive | inhibition (Leukocyte [7]): Active; inhibition (Leukocyte [8]): Active; inhibition (Leukocyte [9]): Active |
| 4.57 | Active | Active | Active | Active | CCC/C=C/C/C=C/CN(O)/N=N/c1ccc(C(=O)O)cc1 | inactive | – |
| 5.23 | Active | Active | Active | Active | CCC/C=C/C/C=C/C=C/CNc1ccc(C(=O)O)cc1 | inactive | inhibition (Leukocyte [11]): Active; inhibition (Leukocyte [7]): Active; inhibition (Leukocyte [13]): Active; inhibition (Leukocyte [8]): Active; inhibition (Leukocyte [15]): Active; inhibition (Leukocyte [9]): Active |
| 4.13 | – | – | – | – | CCC/C=C/C/C=C/C=C/CN(O)/N=N/c1ccc(C(=O)O)cc1 | – | – |
